Assay results from ChEMBL document CHEMBL3045103, “Antimicrobial and antiurease activities of newly synthesized morpholine derivatives containing an azole nucleus” (Med Chem Res, 2013).
Activity calls are given as the source filed them.

Key:
Assay type in all cases: functional
[1] = system: Yersinia pseudotuberculosis; assay: Antibacterial activity against Yersinia pseudotuberculosis ATCC 911 after 18 to 24 hr by double microdilution method
In short: (§1)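 Compounds dissolved in […] as 20.000 μg/mL stock solutions. Tested quantitatively by double microdilution in Mueller–Hinton broth at pH 7.3, with plates incubated 18–24 h at 35 °C. Read-out is the minimal inhibition concentration (MIC) in μg/mL.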

Pseudomonas aeruginosa = assay: Antibacterial activity against Pseudomonas aeruginosa ATCC 43288 after 18 to 24 hr by double microdilution method
In short: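 Double microdilution in Mueller–Hinton broth, pH 7.3; plates incubated 18–24 h at 35 °C; MIC (μg/mL) determined. Compounds dissolved in hexane as 20.000 μg/mL stock.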

Staphylococcus aureus = assay: Antibacterial activity against Staphylococcus aureus ATCC 25923 after 18 to 24 hr by double microdilution method; in short: as §1
Enterococcus faecalis = assay: Antibacterial activity against Enterococcus faecalis ATCC 29212 after 18 to 24 hr by double microdilution method; in short: as §1
Bacillus cereus = assay: Antibacterial activity against Bacillus cereus 702 Roma after 18 to 24 hr by double microdilution method; in short: as §1
[2] = system: Mycolicibacterium smegmatis; assay: Antibacterial activity against Mycobacterium smegmatis ATCC 607 after 48 to 72 hr by double microdilution method
In short: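 Compounds dissolved in hexane as 20.000 μg/mL stock solutions. MIC (μg/mL) determined quantitatively by double microdilution, using Brain Heart Infusion broth as the growth medium for M. smegmatis.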

Measured: MIC

CCOC(=O)CNc1ccc(N2CCOCC2)nc1
not listed: [2]
inactive: all other assays above

O=C(CNc1ccc(N2CCOCC2)nc1)NNC(=S)Nc1ccccc1
not listed: [2]
inactive: all other assays above

O=C(CNc1ccc(N2CCOCC2)nc1)N/N=C1\SCC(=O)N1c1ccccc1
inactive: all assays above

O=C(CNc1ccc(N2CCOCC2)nc1)N/N=C/C=C/c1ccccc1
inactive: all assays above

O=C(CNc1ccc(N2CCOCC2)nc1)N/N=c1\sc(-c2ccc(Cl)cc2)cn1-c1ccccc1
inactive: all assays above

Sc1nnc(CNc2ccc(N3CCOCC3)nc2)o1
inactive: all assays above

O=C(CNc1ccc(N2CCOCC2)nc1)N/N=C/c1ccc(Br)cc1
not listed: [2]
inactive: all other assays above

Sc1nnc(CNc2ccc(N3CCOCC3)nc2)n1-c1ccccc1
not listed: [2]
inactive: all other assays above

NNC(=O)CNc1ccc(N2CCOCC2)nc1
not listed: [2]
inactive: all other assays above
